According to ChEMBL document CHEMBL1144185, “Synthesis and SAR study of N-(4-hydroxy-3-(2-hydroxynaphthalene-1-yl)phenyl)-arylsulfonamides: heat shock protein 90 (Hsp90) inhibitors with submicromolar activity in an in vitro assay” (Bioorg Med Chem Lett, 2008):
Calls of active or inactive are those of the source. The calls are words filed in the database; no cut-off is given here.

target: T1, Heat shock protein HSP90 (Homo sapiens, UniProt P07900+P08238); test: Inhibition of Hsp90 in human SKBR3 cells assessed as interaction with Cy3b-conjugated geldanamycin by FP assay; format: cell-based; settings: sk-br-3

Row | IC50 [µM] | Compound
1 | 26 | O=[N+]([O-])c1cc(S(=O)(=O)Nc2ccc(F)c(-c3c(O)ccc4c3OCO4)c2)ccc1Cl
2 | 4.5 | N#Cc1ccccc1S(=O)(=O)Nc1ccc(O)c(-c2c(O)ccc3ccccc23)c1
3 | 31.3 | Cc1ccc(S(=O)(=O)Nc2cccc(-c3c(O)ccc4c3OCO4)c2)cc1
4 | 14.5 | O=S(=O)(Nc1cccc(-c2c(O)ccc3c2OCO3)c1)c1cc(Cl)ccc1Cl
5 | 2.5 | COc1ccc(S(=O)(=O)Nc2ccc(O)c(-c3c(O)ccc4ccccc34)c2)c(OC)c1
6 | 0.55 | COc1ccc(O)c(O)c1-c1cc(NS(=O)(=O)c2cc(Cl)ccc2Cl)ccc1N
7 | 9.4 | Nc1ccc(NS(=O)(=O)c2cc(Cl)ccc2Cl)cc1-c1c(O)ccc2ccccc12
8 | 4.5 | O=S(=O)(Nc1ccc(O)c(-c2c(O)ccc3ccccc23)c1)c1ccccc1
9 | 9.5 | Nc1ccc(NS(=O)(=O)c2ccc(O)cc2O)cc1-c1c(O)ccc2ccccc12
10 | 28 | Cc1ccc(S(=O)(=O)Nc2ccc(F)c(-c3c(O)ccc4c3OCO4)c2)cc1
11 | 1.8 | O=S(=O)(Nc1ccc(O)c(-c2c(O)ccc3ccccc23)c1)c1ccc(O)cc1O
12 | 25 | COc1ccc(S(=O)(=O)Nc2ccc(N)c(-c3c(O)ccc4ccccc34)c2)c(OC)c1
13 | 19.4 | O=S(=O)(Nc1ccc(O)c(-c2ccccc2O)c1)c1cc(Cl)ccc1Cl
14 | 27 | N#Cc1cc(S(=O)(=O)Nc2ccc(F)c(-c3c(O)ccc4c3OCO4)c2)ccc1F
15 | 19.6 | O=S(=O)(Nc1cccc(-c2c(O)ccc3c2OCO3)c1)c1ccc(F)cc1
16 | 1.7 | O=S(=O)(Nc1ccc(O)c(-c2c(O)ccc3c2OCO3)c1)c1cc(Cl)ccc1Cl
17 | 1.3 | COc1cc(O)ccc1S(=O)(=O)Nc1ccc(O)c(-c2c(O)ccc3ccccc23)c1

target: T1, Heat shock protein HSP90; test: Inhibition of Hsp90 in human SKBR3 cells assessed as interaction with Cy3b-conjugated geldanamycin upto 50 uM by FP assay; format: cell-based; settings: SK-BR-3
Method in brief: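 Fluorescence polarization binding assay measuring displacement of fluorescently labeled geldanamycin from the Hsp90 ATP-binding site. Compounds were tested up to a maximum of 50 µM.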

Row | Activity | Compound
18 | inactive | Cc1ccc(S(=O)(=O)Nc2ccc(O)c(-c3ccccc3O)c2)cc1
19 | inactive | O=C(O)c1ccc(S(=O)(=O)Nc2ccccc2-c2c(O)ccc3c2OCO3)cc1
20 | inactive | N#Cc1cc(S(=O)(=O)Nc2cccc(-c3c(O)ccc4c3OCO4)c2)ccc1F
21 | inactive | O=[N+]([O-])c1cccc(S(=O)(=O)Nc2ccc(O)c(-c3ccccc3O)c2)c1
22 | inactive | COc1ccc(S(=O)(=O)Nc2ccc(O)c(-c3ccccc3O)c2)cc1OC
23 | inactive | COc1ccc2c(c1-c1cc(NS(=O)(=O)c3ccccc3N)ccc1N)OCO2
24 | inactive | N#Cc1cc(S(=O)(=O)Nc2ccccc2-c2c(O)ccc3c2OCO3)ccc1F
25 | inactive | O=[N+]([O-])c1ccccc1S(=O)(=O)Nc1ccc(O)c(-c2ccccc2O)c1
26 | inactive | COc1ccc2c(c1-c1cc(NS(=O)(=O)c3ccc(C)cc3)ccc1N)OCO2
27 | inactive | Cc1ccc(S(=O)(=O)Nc2ccc(N)c(-c3ccccc3O)c2)cc1
28 | inactive | O=[N+]([O-])c1ccccc1S(=O)(=O)Nc1ccc(F)c(-c2c(O)ccc3c2OCO3)c1
29 | inactive | O=C(O)c1cccc(S(=O)(=O)Nc2ccc(F)c(-c3c(O)ccc4c3OCO4)c2)c1
30 | inactive | COc1ccc(S(=O)(=O)Nc2ccc(N)c(-c3c(OC)ccc4c3OCO4)c2)cc1OC
31 | inactive | COc1ccc2c(c1-c1cc(NS(=O)(=O)c3cccc([N+](=O)[O-])c3)ccc1N)OCO2
32 | inactive | O=S(=O)(Nc1ccc(F)c(-c2c(O)ccc3c2OCO3)c1)c1ccc(F)cc1
33 | inactive | COc1ccc(S(=O)(=O)Nc2ccc(N)c(-c3ccccc3O)c2)cc1OC
34 | inactive | COc1ccc2c(c1-c1cc(NS(=O)(=O)c3cc(Cl)ccc3Cl)ccc1N)OCO2
35 | inactive | Nc1ccccc1S(=O)(=O)Nc1ccc(O)c(-c2ccccc2O)c1
36 | inactive | O=[N+]([O-])c1cccc(S(=O)(=O)Nc2ccc(F)c(-c3c(O)ccc4c3OCO4)c2)c1
37 | inactive | Nc1cccc(S(=O)(=O)Nc2ccc(F)c(-c3c(O)ccc4c3OCO4)c2)c1
38 | inactive | COc1ccc2c(c1-c1cc(NS(=O)(=O)c3ccccc3[N+](=O)[O-])ccc1N)OCO2
39 | inactive | Nc1ccccc1S(=O)(=O)Nc1ccc(F)c(-c2c(O)ccc3c2OCO3)c1
40 | inactive | Nc1ccc(NS(=O)(=O)c2cc(Cl)ccc2Cl)cc1-c1ccccc1O
41 | inactive | COc1ccc2c(c1-c1cc(NS(=O)(=O)c3cccc(N)c3)ccc1N)OCO2
42 | inactive | Nc1ccc(NS(=O)(=O)c2ccccc2)cc1-c1c(O)ccc2ccccc12
43 | inactive | Nc1cccc(S(=O)(=O)Nc2ccc(O)c(-c3ccccc3O)c2)c1
44 | inactive | O=S(=O)(Nc1ccccc1-c1c(O)ccc2c1OCO2)c1cc(Cl)ccc1Cl

target: T1, Heat shock protein HSP90; test: Inhibition of Hsp90 in human SKBR3 cells assessed as Her2 degradation after 24 hrs by Western blot; format: cell-based; settings: sk-br-3

Row | IC50 [µM] | Compound
45 | 20 | COc1ccc(O)c(O)c1-c1cc(NS(=O)(=O)c2cc(Cl)ccc2Cl)ccc1N

test system: SK-BR-3; test: cells; settings: Homo sapiens, SK-BR-3, 72 h

Row | IC50 [µM] | Compound
46 | 6 | COc1ccc(O)c(O)c1-c1cc(NS(=O)(=O)c2cc(Cl)ccc2Cl)ccc1N
47 | > 50 | O=S(=O)(Nc1ccc(O)c(-c2c(O)ccc3ccccc23)c1)c1ccc(O)cc1O
48 | 6 | O=S(=O)(Nc1ccc(O)c(-c2c(O)ccc3ccccc23)c1)c1cc(Cl)ccc1Cl
49 | 4.4 | O=S(=O)(Nc1ccc(O)c(-c2c(O)ccc3c2OCO3)c1)c1cc(Cl)ccc1Cl
